{"source": "ChEMBL document CHEMBL5678805", "about": "“Intermittent administration of MEK inhibitor GDC-0973 plus PI3K inhibitor GDC-0941 triggers robust apoptosis and tumor growth inhibition” (Cancer Res, 2012)", "key": {"[1]": {"target": "Calcium/calmodulin-dependent protein kinase type 1 (Homo sapiens, UniProt Q14012)", "sequence (Q14012 whole entry)": "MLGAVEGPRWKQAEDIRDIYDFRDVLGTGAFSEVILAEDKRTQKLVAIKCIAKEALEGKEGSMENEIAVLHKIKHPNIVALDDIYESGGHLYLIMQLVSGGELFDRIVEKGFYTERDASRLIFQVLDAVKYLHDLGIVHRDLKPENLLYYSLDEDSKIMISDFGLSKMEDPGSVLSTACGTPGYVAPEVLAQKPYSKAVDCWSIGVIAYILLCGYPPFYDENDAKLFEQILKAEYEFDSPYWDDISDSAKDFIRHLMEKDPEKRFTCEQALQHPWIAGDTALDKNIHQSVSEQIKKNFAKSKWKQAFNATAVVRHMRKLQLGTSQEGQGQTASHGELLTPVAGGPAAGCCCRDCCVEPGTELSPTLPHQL", "assay": "Inhibition of CaMK1 (unknown origin)"}, "[2]": {"assay": "Antitumor activity against human A375.X1 cells xenografted in mouse assessed as tumor growth inhibition at 20 mg/kg, po administered every third day for 21 days in presence of 4-(2-(1H-indazol-4-yl)-6-((4-(methylsulfonyl)piperazin-1-yl)methyl)thieno[3,2-d]pyrimidin-4-yl)morpholine", "type": "functional", "details": "A375.X1, 504 h, time 21 day, read-out: TGI", "in_short": "(§1)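 Human tumor xenografts in mice. Drugs given orally, as single agents or combined with the PI3K inhibitor. Schedules were daily (QD) or every third day (Q3D) over 21 days. Tumor volume was measured by caliper as (L×W×W)/2. %TGI = 100×[1 − AUC(treatment/d)/AUC(vehicle/d)] from fitted growth curves, with group means. Tumor lysates were immunoblotted for pS6.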"}, "888-mel [3]": {"system": "888-mel", "assay": "Inhibition of AKT phosphorylation in human 888-mel cells preincubated with compound for 24 hrs followed by compound washout and measured after 2 hrs in presence of 4-(2-(1H-indazol-4-yl)-6-((4-(methylsulfonyl)piperazin-1-yl)methyl)thieno[3,2-d]pyrimidin-4-yl)morpholine by immunoblotting analysis", "type": "cell-based", "in_short": "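The medium was then exchanged to remove compound. Lysates were prepared 2 and 24 h after washout and immunoblotted for cleaved PARP, p-AKT and p-ERK using HRP secondary antibody and ECL.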"}, "NCI-H69": {"system": "NCI-H69", "assay": "Antitumor activity against human NCI-H69 cells harboring RBI E748/PK3CA G106_R108/TP53 E171 mutant xenografted in mouse assessed as tumor growth inhibition at 5 mg/kg, po", "type": "functional", "details": "read-out: TGI", "in_short": "(§2)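 Human tumor xenografts in mice were dosed orally at the indicated mg/kg. Tumor volume was measured with calipers as (L×W×W)/2. %TGI = 100 × [1 − (AUC treatment/d)/(AUC vehicle/d)], using the area under the fitted tumor-growth curve per day for each dose group relative to vehicle.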"}, "A-375": {"system": "A-375", "assay": "Antitumor activity against human A-375 cells harboring BRAF V600E/CDKN2A E61 mutant xenografted in mouse assessed as tumor growth inhibition at 2.5 mg/kg, po", "type": "functional", "details": "A-375, read-out: TGI", "in_short": "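Mice carrying human tumor xenografts dosed orally once daily for 21 consecutive days. Tumor volume measured by calipers as (L×W×W)/2. %TGI = 100×[1 − AUC(treatment/day)/AUC(vehicle/day)], using the area under the fitted growth curve relative to vehicle.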"}, "A375.X1": {"system": "A375.X1", "assay": "Antitumor activity against human A375.X1 cells xenografted in po dosed mouse assessed as reduction in ERK phosphorylation administered for 3 days and measured at 2 to 24 hrs by Western blot analysis", "type": "functional, organism-based", "details": "dose 1-10 mg/kg, time 74-96 hrs", "in_short": "(§3)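 A375.X1 xenograft mice were dosed orally at 1, 3, 5 or 10 mg/kg once daily for 3 days. Tumors were collected 2, 8 and 24 h after the last dose, pulverized frozen and resolved by 4–12% SDS-PAGE. p-ERK1/2 and t-ERK1/2 were measured by Western blot and quantified by band intensity, relative to vehicle-treated mice (0 h).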"}, "[4]": {"assay": "Antitumor activity against human A375.X1 cells xenografted in mouse assessed as tumor growth inhibition at 15 mg/kg, po administered every third day for 21 days", "type": "functional", "details": "A375.X1, 504 h, time 21 day, read-out: TGI", "in_short": "as §1"}, "[5]": {"target": "Phosphatidylinositol 4,5-bisphosphate 3-kinase catalytic subunit gamma isoform (Homo sapiens, UniProt P48736)", "sequence (P48736 whole entry, canonical isoform)": "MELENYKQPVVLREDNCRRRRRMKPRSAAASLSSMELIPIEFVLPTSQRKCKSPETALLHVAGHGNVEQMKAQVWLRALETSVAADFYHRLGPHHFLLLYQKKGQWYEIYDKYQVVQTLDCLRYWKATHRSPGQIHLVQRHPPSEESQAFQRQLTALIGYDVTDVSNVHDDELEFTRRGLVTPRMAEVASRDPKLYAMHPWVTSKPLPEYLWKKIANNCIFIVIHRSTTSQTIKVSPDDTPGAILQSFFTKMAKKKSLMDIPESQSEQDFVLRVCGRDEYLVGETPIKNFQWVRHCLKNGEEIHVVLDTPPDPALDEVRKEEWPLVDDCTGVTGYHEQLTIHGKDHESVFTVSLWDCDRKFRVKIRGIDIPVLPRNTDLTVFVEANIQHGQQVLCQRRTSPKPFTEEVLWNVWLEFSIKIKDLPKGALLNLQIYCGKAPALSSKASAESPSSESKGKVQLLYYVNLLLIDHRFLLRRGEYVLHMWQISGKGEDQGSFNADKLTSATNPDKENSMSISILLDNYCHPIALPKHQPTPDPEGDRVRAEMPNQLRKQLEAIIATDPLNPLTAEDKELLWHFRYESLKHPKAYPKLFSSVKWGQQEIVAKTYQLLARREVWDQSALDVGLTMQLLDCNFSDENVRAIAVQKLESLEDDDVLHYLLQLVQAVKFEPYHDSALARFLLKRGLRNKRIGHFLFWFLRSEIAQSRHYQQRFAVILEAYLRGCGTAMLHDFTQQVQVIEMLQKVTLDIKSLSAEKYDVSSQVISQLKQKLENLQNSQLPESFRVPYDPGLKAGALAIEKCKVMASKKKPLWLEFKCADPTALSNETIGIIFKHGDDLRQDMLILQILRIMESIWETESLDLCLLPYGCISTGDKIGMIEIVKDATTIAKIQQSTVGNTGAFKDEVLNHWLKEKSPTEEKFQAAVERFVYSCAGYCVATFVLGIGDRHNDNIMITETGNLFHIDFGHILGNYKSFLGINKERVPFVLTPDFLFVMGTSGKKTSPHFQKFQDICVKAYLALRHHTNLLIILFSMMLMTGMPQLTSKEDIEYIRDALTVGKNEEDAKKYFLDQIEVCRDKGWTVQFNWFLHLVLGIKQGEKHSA", "assay": "Inhibition of PI3Kgamma (unknown origin)"}, "NCI-H520": {"system": "NCI-H520", "assay": "Antitumor activity against human NCI-H520 cells harboring TP53 W146 and CDKN2A G G45 mutant xenografted in mouse assessed as tumor growth inhibition at 5 mg/kg, po", "type": "functional", "details": "read-out: TGI", "in_short": "as §2"}, "Angiopoietin-1 receptor": {"target": "Angiopoietin-1 receptor (Homo sapiens, UniProt Q02763)", "assay": "Inhibition of Tie-2 (unknown origin)"}, "[6]": {"assay": "Antitumor activity against human A375.X1 cells xenografted in mouse assessed as reduction in ERK phosphorylation at 10 mg/kg, po administered for 3 days and measured at 2 to 24 hrs by Western blot analysis", "type": "functional", "set-up": "scale not given: the % may be the effect or the level left", "details": "time 74-96 hrs", "in_short": "as §3"}, "NCI-H441": {"system": "NCI-H441", "assay": "Antitumor activity against human NCI-H441 cells harboring KRAS G12V/TP53 R158L/MET high mutant xenografted in mouse assessed as tumor growth inhibition at 10 mg/kg, po", "type": "functional", "details": "read-out: TGI", "in_short": "as §2"}, "CWR22R": {"system": "CWR22R", "assay": "Antitumor activity against human 22Rv1 cells harboring PIK3CA Q546R/TP53 Q331R mutant xenografted in mouse assessed as tumor growth inhibition at 5 mg/kg, po", "type": "functional", "details": "read-out: TGI"}, "[7]": {"target": "Phosphatidylinositol 4,5-bisphosphate 3-kinase catalytic subunit alpha isoform (Homo sapiens, UniProt P42336)", "assay": "Inhibition of PI3Kalpha (unknown origin)"}, "888-mel [8]": {"system": "888-mel", "assay": "Upregulation of Bim level in human 888-mel cells preincubated with compound for 24 hrs followed by compound washout and measured after 2 hrs in presence of 4-(2-(1H-indazol-4-yl)-6-((4-(methylsulfonyl)piperazin-1-yl)methyl)thieno[3,2-d]pyrimidin-4-yl)morpholine by immunoblotting analysis", "type": "functional, cell-based"}, "888-mel [9]": {"system": "888-mel", "assay": "Inhibition of ERK phosphorylation in human 888-mel cells incubated for 24 hrs in presence of 4-(2-(1H-indazol-4-yl)-6-((4-(methylsulfonyl)piperazin-1-yl)methyl)thieno[3,2-d]pyrimidin-4-yl)morpholine by immunoblotting analysis", "type": "cell-based"}, "[10]": {"assay": "Antitumor activity against human A375.X1 cells harboring BRAF V600E/CDKN2A E61 mutant xenografted in mouse assessed as tumor growth inhibition at 2.5 mg/kg, po", "type": "functional", "details": "A375.X1, read-out: TGI", "in_short": "(§4)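 Single-agent dose ranging in human tumor xenograft mice at 2.5, 5 or 10 mg/kg oral. Tumor volume was measured by caliper as (L×W×W)/2. %TGI = 100×[1 − AUC(treatment/d)/AUC(vehicle/d)] from the fitted growth curve per dose group, relative to vehicle.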"}, "G-361": {"system": "G-361", "assay": "Antiproliferative activity against human G361 cells assessed reduction in cell viability incubated for 4 days in presence of 4-(2-(1H-indazol-4-yl)-6-((4-(methylsulfonyl)piperazin-1-yl)methyl)thieno[3,2-d]pyrimidin-4-yl)morpholine by celltiter-glo assay", "type": "functional", "details": "time 4 day", "in_short": "(§5)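 4-day CellTiter-Glo viability read-out on melanoma lines, cells exposed to increasing concentrations of each inhibitor alone and in combination.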"}, "888-mel [11]": {"system": "888-mel", "assay": "Inhibition of S6 phosphorylation in human 888-mel cells preincubated with compound for 24 hrs followed by compound washout and measured after 2 hrs in presence of 4-(2-(1H-indazol-4-yl)-6-((4-(methylsulfonyl)piperazin-1-yl)methyl)thieno[3,2-d]pyrimidin-4-yl)morpholine by immunoblotting analysis", "type": "cell-based"}, "[12]": {"assay": "Antitumor activity against human A2058-X1 cells harboring BRAF V600E/PTEN L112Q/V175/TP53 V274F mutant xenografted in mouse assessed as tumor growth inhibition at 2.5 mg/kg, po", "type": "functional", "details": "A2058-X1, read-out: TGI", "in_short": "as §4"}, "[13]": {"target": "Protein kinase C alpha type (Homo sapiens, UniProt P17252)", "assay": "Inhibition of PKC alpha (unknown origin)"}, "Hs 695T": {"system": "Hs 695T", "assay": "Antiproliferative activity against human Hs 695T cells assessed reduction in cell viability incubated for 4 days in presence of 4-(2-(1H-indazol-4-yl)-6-((4-(methylsulfonyl)piperazin-1-yl)methyl)thieno[3,2-d]pyrimidin-4-yl)morpholine by celltiter-glo assay", "type": "functional", "details": "time 4 day", "in_short": "as §5"}, "[14]": {"target": "Serine/threonine-protein kinase WNK2 (Homo sapiens, UniProt Q9Y3S1)", "sequence (Q9Y3S1 whole entry)": "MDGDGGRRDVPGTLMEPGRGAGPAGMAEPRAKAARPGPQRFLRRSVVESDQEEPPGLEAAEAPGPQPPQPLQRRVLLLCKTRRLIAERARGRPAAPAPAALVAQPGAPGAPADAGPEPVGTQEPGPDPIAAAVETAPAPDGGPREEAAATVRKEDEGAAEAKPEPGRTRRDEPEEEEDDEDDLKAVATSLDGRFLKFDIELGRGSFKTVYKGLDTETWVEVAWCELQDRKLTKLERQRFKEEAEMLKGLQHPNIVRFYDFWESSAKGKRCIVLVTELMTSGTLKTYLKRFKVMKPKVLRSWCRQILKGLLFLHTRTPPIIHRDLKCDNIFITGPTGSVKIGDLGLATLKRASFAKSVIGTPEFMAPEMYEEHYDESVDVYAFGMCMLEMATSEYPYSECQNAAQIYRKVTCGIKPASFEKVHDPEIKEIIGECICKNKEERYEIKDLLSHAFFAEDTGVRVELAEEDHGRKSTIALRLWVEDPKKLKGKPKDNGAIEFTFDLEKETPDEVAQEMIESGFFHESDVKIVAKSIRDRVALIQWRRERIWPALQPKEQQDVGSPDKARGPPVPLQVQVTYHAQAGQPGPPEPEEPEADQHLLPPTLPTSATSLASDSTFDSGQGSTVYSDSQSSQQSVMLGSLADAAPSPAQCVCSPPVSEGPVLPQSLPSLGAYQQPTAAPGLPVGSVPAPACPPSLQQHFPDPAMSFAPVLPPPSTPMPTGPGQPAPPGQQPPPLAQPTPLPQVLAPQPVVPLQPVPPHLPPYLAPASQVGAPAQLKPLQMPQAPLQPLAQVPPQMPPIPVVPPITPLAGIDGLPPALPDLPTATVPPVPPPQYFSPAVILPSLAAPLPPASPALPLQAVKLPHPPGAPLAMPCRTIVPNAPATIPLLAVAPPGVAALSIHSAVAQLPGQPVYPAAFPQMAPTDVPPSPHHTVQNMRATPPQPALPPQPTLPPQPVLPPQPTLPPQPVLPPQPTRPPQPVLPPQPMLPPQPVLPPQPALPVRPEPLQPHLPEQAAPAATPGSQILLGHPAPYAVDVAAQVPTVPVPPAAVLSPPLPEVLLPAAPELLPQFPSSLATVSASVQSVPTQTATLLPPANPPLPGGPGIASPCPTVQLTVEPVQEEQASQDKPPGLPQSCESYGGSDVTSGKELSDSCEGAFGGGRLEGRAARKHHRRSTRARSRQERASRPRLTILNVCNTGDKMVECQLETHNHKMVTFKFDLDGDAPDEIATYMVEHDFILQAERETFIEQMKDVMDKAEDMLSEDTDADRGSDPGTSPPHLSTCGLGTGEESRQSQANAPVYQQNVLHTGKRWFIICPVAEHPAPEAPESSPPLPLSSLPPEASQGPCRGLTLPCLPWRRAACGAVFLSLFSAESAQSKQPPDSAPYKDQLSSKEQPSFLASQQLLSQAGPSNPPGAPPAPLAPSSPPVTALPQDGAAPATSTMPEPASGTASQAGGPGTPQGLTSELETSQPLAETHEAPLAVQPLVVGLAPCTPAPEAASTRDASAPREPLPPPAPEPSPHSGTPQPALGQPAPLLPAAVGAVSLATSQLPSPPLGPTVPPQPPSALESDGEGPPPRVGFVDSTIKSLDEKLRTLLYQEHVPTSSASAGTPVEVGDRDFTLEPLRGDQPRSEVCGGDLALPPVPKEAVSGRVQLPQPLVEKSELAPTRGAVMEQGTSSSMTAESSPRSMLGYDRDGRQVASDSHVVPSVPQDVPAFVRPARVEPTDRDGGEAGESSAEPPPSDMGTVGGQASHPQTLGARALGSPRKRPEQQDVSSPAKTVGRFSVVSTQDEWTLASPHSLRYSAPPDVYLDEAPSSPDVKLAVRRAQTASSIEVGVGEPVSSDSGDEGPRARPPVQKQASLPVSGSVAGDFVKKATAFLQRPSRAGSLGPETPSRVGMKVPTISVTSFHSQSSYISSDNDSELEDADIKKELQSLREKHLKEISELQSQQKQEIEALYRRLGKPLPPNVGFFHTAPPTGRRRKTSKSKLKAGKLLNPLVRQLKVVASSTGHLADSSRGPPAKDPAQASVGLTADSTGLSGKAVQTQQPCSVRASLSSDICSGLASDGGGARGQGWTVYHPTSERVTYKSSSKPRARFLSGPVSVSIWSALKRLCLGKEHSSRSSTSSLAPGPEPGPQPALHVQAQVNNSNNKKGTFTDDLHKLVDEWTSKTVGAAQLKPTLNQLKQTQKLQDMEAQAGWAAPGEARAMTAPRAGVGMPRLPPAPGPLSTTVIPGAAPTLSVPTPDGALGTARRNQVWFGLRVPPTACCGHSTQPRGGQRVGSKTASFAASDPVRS", "assay": "Inhibition of WNK2 (unknown origin)"}}, "note": "Calls of active or inactive are those of the source. No cut-off for these calls is given here.", "data": [{"compound": "O=C(c1ccc(F)c(F)c1Nc1ccc(I)cc1F)N1CC(O)([C@@H]2CCCCN2)C1", "note": "[COBIMETINIB]", "values": [{"measurement": "IC50", "setting": "[1]", "result": "> 10", "unit": "µM"}, {"measurement": "inhibition in vivo at 20 mg/kg", "setting": "[2]", "result": 118, "unit": "%"}, {"measurement": "inhibition", "setting": "888-mel [3]", "result": "Active"}, {"measurement": "inhibition in vivo at 5 mg/kg", "setting": "NCI-H69", "result": 21, "unit": "%"}, {"measurement": "inhibition in vivo at 2.5 mg/kg", "setting": "A-375", "result": 98, "unit": "%"}, {"measurement": "Activity", "setting": "A375.X1", "result": "Dose-Dependent Effect"}, {"measurement": "inhibition in vivo at 15 mg/kg", "setting": "[4]", "result": 75, "unit": "%"}, {"measurement": "IC50", "setting": "[5]", "result": "> 10", "unit": "µM"}, {"measurement": "inhibition in vivo at 5 mg/kg", "setting": "NCI-H520", "result": 26, "unit": "%"}, {"measurement": "IC50", "setting": "Angiopoietin-1 receptor", "result": "> 10", "unit": "µM"}, {"measurement": "Activity", "setting": "[6]", "result": 75, "unit": "%"}, {"measurement": "inhibition in vivo at 10 mg/kg", "setting": "NCI-H441", "result": 85, "unit": "%"}, {"measurement": "inhibition in vivo at 5 mg/kg", "setting": "CWR22R", "result": 106, "unit": "%"}, {"measurement": "IC50", "setting": "[7]", "result": "> 10", "unit": "µM"}, {"measurement": "Activity", "setting": "888-mel [8]", "result": "Active"}, {"measurement": "inhibition", "setting": "888-mel [9]", "result": "Active"}, {"measurement": "inhibition in vivo at 2.5 mg/kg", "setting": "[10]", "result": 97.5, "unit": "%"}, {"measurement": "Activity", "setting": "G-361", "result": 60, "unit": "%"}, {"measurement": "inhibition", "setting": "888-mel [11]", "result": "Active"}, {"measurement": "inhibition in vivo at 2.5 mg/kg", "setting": "[12]", "result": 36, "unit": "%"}, {"measurement": "IC50", "setting": "[13]", "result": "> 10", "unit": "µM"}, {"measurement": "Activity", "setting": "Hs 695T", "result": 60, "unit": "%"}, {"measurement": "IC50", "setting": "[14]", "result": "> 10", "unit": "µM"}]}]}
